Measured values from ChEMBL document CHEMBL1136924 (J Med Chem, 2009).
Calls of active or inactive are those of the source.

How the values were obtained:
[1] = target: T1, 5-hydroxytryptamine receptor 3A (Cavia porcellus) (UniProt O70212); conditions: Thoracic aorta
T1 sequence (whole entry): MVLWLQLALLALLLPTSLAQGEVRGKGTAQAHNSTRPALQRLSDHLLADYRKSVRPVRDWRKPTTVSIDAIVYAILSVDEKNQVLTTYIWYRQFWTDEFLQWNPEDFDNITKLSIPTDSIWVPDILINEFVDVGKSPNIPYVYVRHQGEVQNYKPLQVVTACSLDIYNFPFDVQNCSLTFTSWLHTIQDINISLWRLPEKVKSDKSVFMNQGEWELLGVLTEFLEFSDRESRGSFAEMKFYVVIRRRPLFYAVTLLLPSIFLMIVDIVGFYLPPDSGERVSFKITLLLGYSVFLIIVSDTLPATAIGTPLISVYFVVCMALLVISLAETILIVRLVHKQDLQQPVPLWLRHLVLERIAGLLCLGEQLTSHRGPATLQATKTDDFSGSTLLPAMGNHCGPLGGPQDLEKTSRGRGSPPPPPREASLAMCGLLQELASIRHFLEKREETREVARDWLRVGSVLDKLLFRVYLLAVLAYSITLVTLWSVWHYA

[2] = target: T1, 5-hydroxytryptamine receptor 3A (Cavia porcellus); experiment: Agonist activity at 5HT3 receptor in voltage-stimulated guinea pig left atrium assessed as positive inotropic potency; format: functional, tissue-based; conditions: Cardiac atrium
Summary of the method: (§1)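 Isolated guinea pig atria in PSS (Tyrode) with ketanserin 1 µM, 95% O2-5% CO2, pH 7.4, 35 °C. Right atrium beating spontaneously (rate); left atrium paced 1 Hz, 0.6-0.8 ms pulses near 50% threshold (force). Isometric recording after 45-60 min stabilization.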

[3] = target: T1, 5-hydroxytryptamine receptor 3A (Cavia porcellus); experiment: Agonist activity at 5HT3 receptor in spontaneously beating guinea pig right atrium assessed as positive chronotropic potency; format: functional, tissue-based; conditions: Cardiac atrium
Summary of the method: as §1

Rattus norvegicus [4] = experiment: Agonist activity at 5HT3 receptor in urethane-anesthetized Sprague-Dawley rat assessed as decrease in heart rate at 40 ug/kg, iv up to 30 seconds post-treatment by von Bezold-Jarisch reflex test; format: functional; parameters: scale not given: the % may be the effect or the level left
[5] = target: T1, 5-hydroxytryptamine receptor 3A (Cavia porcellus); experiment: Intrinsic activity at 5HT3 receptor in voltage-stimulated guinea pig left atrium assessed as positive inotropic potency relative to serotonin; format: tissue-based; conditions: Cardiac atrium
Summary of the method: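 Electrically paced guinea pig left atrium (1 Hz) in PSS containing ketanserin 1 µM, pH 7.4, 35 °C. Contractile force recorded isometrically while cumulative concentrations of 0.1-100 µM were added (DMSO ≤0.3%). Intrinsic activity is expressed as the maximal response relative to that of 5-HT.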

Rattus norvegicus [6] = experiment: Antagonist activity at 5HT3 receptor in urethane-anesthetized Sprague-Dawley rat assessed as prevention of 1-phenylbiguanide-induced bradycardia at 1 ug/kg, iv administered 5 mins before 1-phenylbiguanide challenge measured after 5 mins post-treatment by von Bezold-Jarisch reflex test; format: functional; parameters: scale not given: the % may be the effect or the level left
[7] = target: T1, 5-hydroxytryptamine receptor 3A (Cavia porcellus); experiment: Agonist activity at 5HT3 receptor in spontaneously beating guinea pig right atrium assessed as positive chronotropic potency at 100 uM; format: functional, tissue-based; conditions: Cardiac atrium
Summary of the method: (§2)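 Guinea pig left and right atria were hung in a 15 mL bath of PSS (pH 7.4, 95% O2-5% CO2, 35 °C) with ketanserin 1 µM. The right atrium beat spontaneously; the left was paced at 1 Hz. Cumulative doses (0.1-100 µM; DMSO ≤0.3%) were added after 45-60 min stabilization. Rate or isometric force was recorded. EC50 came from Probit analysis, n≥4. Intrinsic activity was taken relative to 5-HT.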

[8] = target: T2, 5-hydroxytryptamine receptor 3A (Cavia porcellus, UniProt O70212); experiment: Antagonist activity at 5HT3 receptor in spontaneously beating guinea pig right atrium assessed as inhibition of serotonin-induced maximum response by noncompetitive binding assay; format: tissue-based, Cardiac atrium
T2 sequence (O70212 whole entry): T1 sequence (whole entry)
Summary of the method: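 Spontaneously beating guinea pig right atrium; 5-HT concentration-response curves (0.001-1.0 µM) before and after 30 min antagonist exposure at three concentrations. IC50 is inhibition of 50% of maximal 5-HT response, Probit analysis, n = 4-6.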

[9] = target: T1, 5-hydroxytryptamine receptor 3A (Cavia porcellus); experiment: Agonist activity at 5HT3 receptor in voltage-stimulated guinea pig left atrium assessed as positive inotropic potency at 100 uM; format: functional, tissue-based; conditions: Cardiac atrium
Summary of the method: as §2

[10] = target: T1, 5-hydroxytryptamine receptor 3A (Cavia porcellus); experiment: Agonist activity at 5HT3 receptor in guinea pig thoracic aorta assessed as positive contractility potency at 100 uM; format: functional, tissue-based
Summary of the method: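 Guinea pig aortic helicoidal strips in PSS at 35 °C, aerated, under 1 g resting force, washed every 20 min for 1 h. Compounds added cumulatively 0.1-100 µM (DMSO vehicle); isometric contraction recorded.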

Rattus norvegicus [11] = experiment: Antagonist activity at 5HT3 receptor in urethane-anesthetized Sprague-Dawley rat assessed as attenuation of 1-phenylbiguanide-induced bradycardia at 50 ug/kg, iv administered 5 mins before 1-phenylbiguanide challenge measured after 30 mins post-treatment by von Bezold-Jarisch reflex test; format: functional; parameters: scale not given: the % may be the effect or the level left
[12] = target: T3, 5-hydroxytryptamine receptor 3A (Rattus norvegicus, UniProt P35563); experiment: Displacement of [3H]LY278584 from 5HT3 receptor in rat cortical homogenate
T3 sequence (P35563 whole entry): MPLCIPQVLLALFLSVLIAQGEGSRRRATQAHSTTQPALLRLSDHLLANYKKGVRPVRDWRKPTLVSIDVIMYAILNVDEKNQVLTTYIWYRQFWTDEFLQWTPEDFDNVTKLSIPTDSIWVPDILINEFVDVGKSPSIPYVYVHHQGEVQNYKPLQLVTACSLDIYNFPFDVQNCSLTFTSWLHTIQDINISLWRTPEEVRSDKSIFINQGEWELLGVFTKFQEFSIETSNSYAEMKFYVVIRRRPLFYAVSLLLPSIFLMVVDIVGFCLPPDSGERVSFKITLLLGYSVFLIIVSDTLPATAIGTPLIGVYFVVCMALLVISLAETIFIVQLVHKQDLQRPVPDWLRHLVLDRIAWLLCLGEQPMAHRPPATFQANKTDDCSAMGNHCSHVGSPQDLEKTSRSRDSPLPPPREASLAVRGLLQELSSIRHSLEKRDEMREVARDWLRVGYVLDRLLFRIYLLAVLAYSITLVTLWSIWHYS

Rattus norvegicus [13] = experiment: Antagonist activity at 5HT3 receptor in iv dosed urethane-anesthetized Sprague-Dawley rat assessed as inhibition of 1-phenylbiguanide-induced bradycardia administered 5 mins before 1-phenylbiguanide challenge measured after 5 to 30 mins post-treatment by von Bezold-Jarisch reflex test; format: functional
[14] = Ratio of drug level in brain to plasma in rat at 5 mg/kg; format: ADME, organism-based; parameters: dose 5 mg/kg
[15] = target: T2, 5-hydroxytryptamine receptor 3A; experiment: Antagonist activity at 5HT3 receptor in spontaneously beating guinea pig right atrium assessed as inhibition of serotonin-induced maximum response by competitive binding assay; parameters: species or system Cardiac atrium; conditions: read-out: pA2 (converted)
Rattus norvegicus [16] = experiment: Antagonist activity at 5HT3 receptor in urethane-anesthetized Sprague-Dawley rat assessed as effect on 1-phenylbiguanide-induced bradycardia at 36 ug/kg, iv administered 5 mins before 1-phenylbiguanide challenge measured after 5 to 30 mins post-treatment by von Bezold-Jarisch reflex test; format: functional, organism-based
Rattus norvegicus [17] = experiment: Agonist activity at 5HT3 receptor in iv dosed urethane-anesthetized Sprague-Dawley rat assessed as induction of bradycardia measured after 5 to 30 mins post-treatment by von Bezold-Jarisch reflex test; format: functional

NCCc1c[nH]c2ccc(O)cc12
pD2 [1]: 4.19
pD2 [2]: 6.85
pD2 [3]: 5.78

N=C(N)NC(=N)Nc1ccccc1 [PHENYL BIGUANIDE]
Activity (Rattus norvegicus [4]): 64%
pD2 [2]: 4.31
Intrinsic activity [5]: 1

COc1cc(N)c(Cl)cc1C(=O)NC1CN2CCC1CC2 (configuration not stated) [ZACOPRIDE]
Activity (Rattus norvegicus [6]): 100%

NC(=O)CN1CCN(c2nc3cc(F)ccc3n3cccc23)CC1
pD2 [7]: inactive
IC50 [8]: 11200 nM
pD2 [9]: inactive
pD2 [10]: inactive
Activity (Rattus norvegicus [11]): 35%
Ki [12]: 7.3 nM
ID50 (Rattus norvegicus [13]): Dose-dependent effect
ED50 (Rattus norvegicus [13]; read-out: ID50 (the source's name)): 0.075 mg/kg

O=C(O)CN1CCN(c2nc3cccc(F)c3n3cccc23)CC1
Kp [14]: 0.1

CN1[C@@H]2CC[C@H]1C[C@@H](OC(=O)c1c[nH]c3ccccc13)C2 [TROPISETRON]
pD2 [7]: inactive
pD2 [9]: inactive
pD2 [10]: inactive
Kb [15]: 30.2 nM

O=C(O)CN1CCN(c2nc3cc(F)ccc3n3cccc23)CC1
pD2 [7]: inactive
Activity (Rattus norvegicus [16]): inactive
IC50 [8]: 1910 nM
pD2 [9]: inactive
pD2 [10]: inactive
ED50 (Rattus norvegicus [17]): 0.036 mg/kg
Ki [12]: 11.7 nM
